Experiments:
[1] = system: Mycolicibacterium smegmatis; assay: Antibiofilm activity against Mycobacterium smegmatis str. MC2 155 ATCC 700084 after 48 hrs by crystal violet staining based […] assay; assay type: functional, organism-based; settings: MC2 155 ATCC 700084, 48 h
Procedure, shortened: (§1)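 IC50 is the concentration giving 50% inhibition of biofilm formation relative to an untreated control.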

[2] = Hemolytic activity in sheep RBC at 500 uM incubated for 1 hr under shaking condition by UV-spectrophotometry relative to 1% Triton-X; assay type: ADME, cell-based, Ovis aries, Erythrocyte; settings: sheep red blood cells (erythrocytes), read-out: Activity
Procedure, shortened: (§2)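 Red blood cells were exposed to compound, and hemolysis was expressed as percent lysis relative to 1% Triton-X. The assay served as an antibiotic toxicity screen, and 500 μM was the highest concentration tested.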

[3] = system: Mycolicibacterium smegmatis; assay: Toxicity against Mycobacterium smegmatis str. MC2 155 ATCC 700084 at 60 uM assessed as planktonic growth inhibition incubated for 4 to 48 hrs followed by replating on 7H10 plates and measured after 48 hrs by time kill curve assay; assay type: organism-based; settings: in vivo
Procedure, shortened: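 Planktonic growth curves of bacteria grown with compound at 60 μM were compared with curves from untreated cultures.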

[4] = Hemolytic activity in sheep RBC at 200 uM incubated for 1 hr under shaking condition by UV-spectrophotometry relative to 1% Triton-X; assay type: ADME, cell-based, Ovis aries, Erythrocyte; settings: sheep red blood cells (erythrocytes), read-out: Activity; procedure, shortened: as §2
[5] = Hemolytic index, ratio of compound concentration causing hemolysis in sheep RBC to IC50 for antibiofilm activity against Mycobacterium smegmatis str. MC2 155 ATCC 700084
Procedure, shortened: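 Red blood cells were exposed to compound at up to 500 μM, including 200 μM. Lysis was quantified relative to 1% Triton-X. The index was calculated as the hemolysis-causing concentration divided by the biofilm-inhibition IC50.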

[6] = system: Mycolicibacterium smegmatis; assay: Antibiofilm activity against Mycobacterium smegmatis str. MC2 155 ATCC 700084 after 48 hrs by crystal violet staining based spectrophotometric assay; assay type: functional, organism-based; settings: MC2 155 ATCC 700084, 48 h; procedure, shortened: as §1

For CCCCCCc1ccc(C(=O)Nc2ccc3nc(N)ncc3c2)cc1, the IC50 [1] was 65 µM.

In the case of CCCCCCS(=O)(=O)Nc1ccc2nc(N)ncc2c1, the IC50 [1] is reported as > 100 µM.

Work on CCC(=O)Nc1ccc2nc(N)ncc2c1 yielded an IC50 [1] of 42 µM.

In the case of Nc1ncc2cc(NS(=O)(=O)c3cccs3)ccc2n1, the IC50 [1] is reported as > 100 µM.

In the case of CCCc1ccc(C(=O)Nc2ccc3nc(N)ncc3c2)cc1.Cl, the hemolysis at 1 h, 500 µM [2] is reported as 25%, the Activity [3] is reported as “Non-Toxic” and the hemolysis at 1 h, 200 µM [4] is reported as 14%. For the same compound, the HI [5] was > 33 and the IC50 [1] was 16 µM.

Work on CCCS(=O)(=O)Nc1ccc2nc(N)ncc2c1 yielded an IC50 [1] of 36 µM.

For Nc1ncc2cc(NC(=O)c3ccc(Br)cc3)ccc2n1, the IC50 [1] was 44 µM.

Compound CCCCc1ccc(C(=O)Nc2ccc3nc(N)ncc3c2)cc1 has an IC50 [1] of 39 µM.

With Nc1ncc2cc(NC(=O)CCl)ccc2n1 the IC50 [1] was 43 µM.

CCCCCCC(=O)Nc1ccc2nc(N)ncc2c1 showed an IC50 [1] of 49 µM.

CC(=O)Nc1ccc2nc(N)ncc2c1 gave an IC50 [1] of 54 µM.

Compound CCCCC(=O)Nc1ccc2nc(N)ncc2c1 has an IC50 [1] of 26 µM.

CCCCCC(=O)Nc1ccc2nc(N)ncc2c1 gave an IC50 [1] of 23 µM.

In the case of CCCCCCCC(=O)Nc1ccc2nc(N)ncc2c1, the IC50 [1] is reported as > 100 µM.

In the case of CCCCCCCc1ccc(C(=O)Nc2ccc3nc(N)ncc3c2)cc1, the hemolysis at 1 h, 500 µM [2] is reported as 57%, the hemolysis at 1 h, 200 µM [4] is reported as 31% and the IC50 [1] is reported as > 100 µM.

Work on CCc1ccc(C(=O)Nc2ccc3nc(N)ncc3c2)cc1 yielded an IC50 [1] of 18 µM.

Compound Nc1ncc2cc(NC(=O)c3cc(Cl)cc(Cl)c3)ccc2n1 has an IC50 [1] of 42 µM.

In the case of CCCCCCCCC(=O)Nc1ccc2nc(N)ncc2c1, the IC50 [1] is reported as > 100 µM.

With Nc1ncc2cc(NC(=O)c3ccc(F)cc3)ccc2n1 the IC50 [1] was > 200 µM.

For Nc1ncc2cc(NC(=O)C(Cl)(Cl)Cl)ccc2n1, the IC50 [1] was 50 µM.

CCS(=O)(=O)Nc1ccc2nc(N)ncc2c1 showed an IC50 [1] of 34 µM.

For Cl.Nc1ncc2cc(NC(=O)c3ccc(Cl)cc3)ccc2n1, the hemolysis at 1 h, 500 µM [2] was 24%, the Activity [3] was “Non-Toxic” and the hemolysis at 1 h, 200 µM [4] was 4%. For the same compound, the HI [5] was > 33 and the IC50 [1] was 15 µM.

In the case of CCCC(=O)Nc1ccc2nc(N)ncc2c1, the IC50 [1] is reported as 37 µM.

With Nc1ncc2cc(NC(=O)c3ccccc3)ccc2n1 the IC50 [1] was 34 µM.

Work on CCCCS(=O)(=O)Nc1ccc2nc(N)ncc2c1 yielded an IC50 [1] of 60 µM.

Nc1ncc2cc(NC(=O)c3cc(F)cc(F)c3)ccc2n1 gave an IC50 [1] of 46 µM.

With Nc1ncc2cc(NC(=O)c3ccc(I)cc3)ccc2n1 the IC50 [1] was > 200 µM.

In the case of CS(=O)(=O)Nc1ccc2nc(N)ncc2c1, the IC50 [1] is reported as > 100 µM.

Compound CCCCCc1ccc(C(=O)Nc2ccc3nc(N)ncc3c2)cc1 has an IC50 [1] of 39 µM.

With CCCCCCC(CCCCCC)NC(=O)CCCc1c[nH]c(N)n1 the IC50 [6] was 5.3 µM.

Work on Cc1ccc(C(=O)Nc2ccc3nc(N)ncc3c2)cc1 yielded an IC50 [1] of 19 µM.

Source: ChEMBL document CHEMBL4373648, “Anti-biofilm activity of quinazoline derivatives against Mycobacterium smegmatis” (Medchemcomm, 2019)
